≈ marks a conversion by molar mass, not a printed value.
Columns and labels:
Escherichia coli = assay: Antibacterial activity against Escherichia coli ATCC 35218 after 24 hrs by MTT assay; type: functional; settings: ATCC 35218, 24 h
Outline: (§1)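 Broth microdilution per CLSI; compounds dissolved in DMSO (stock […]) and serially diluted in sterilized liquid medium (50% v/v DMSO in PBS). Inoculum about 10^5 cfu/mL, incubated 37 °C for 24 h. Growth read colorimetrically with MTT dye, OD at 550 nm; MIC50 determined.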

Pseudomonas putida = assay: Antibacterial activity against Pseudomonas putida ATCC 49128 after 24 hrs by MTT assay; type: functional; settings: ATCC 49128, 24 h; outline: as §1
Bacillus spizizenii = assay: Antibacterial activity against Bacillus subtilis ATCC 6633 after 24 hrs by MTT assay; type: functional; settings: ATCC 6633, 24 h; outline: as §1
MDA-MB-435 = assay: Cytotoxicity against human MDA-MB-435 cells after 48 hrs by MTT assay; type: functional, cell-based; settings: MDA-MB-435, 48 h
Outline: (§2)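 Cells seeded at 2 × 10^4 cells/mL, preincubated 24 h at 37 °C, 5% CO2. Compounds from DMSO mother solutions diluted in complete medium (DMSO ≤0.1%), added at pre-set concentrations with 5-fluorouracil and cisplatin as references. 48 h exposure, then MTT (2.5 mg/mL in PBS) 4 h, SDS/isobutanol/HCl solubilisation overnight, OD 570 nm. Triplicate wells, assays repeated ≥3 times; IC50.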

Staphylococcus aureus = assay: Antibacterial activity against Staphylococcus aureus ATCC 25923 after 24 hrs by MTT assay; type: functional; settings: ATCC 25923, 24 h; outline: as §1
A549 = assay: Cytotoxicity against human A549 cells after 48 hrs by MTT assay; type: functional, cell-based; settings: A549, 48 h; outline: as §2
Huh-7 = assay: Cytotoxicity against human HuH7 cells after 48 hrs by MTT assay; type: functional, cell-based; settings: Huh-7, 48 h; outline: as §2

Structure (SMILES) | MIC50 (Escherichia coli) | MIC50 (Pseudomonas putida) | MIC50 (Bacillus spizizenii) | IC50 (MDA-MB-435) | MIC50 (Staphylococcus aureus) | IC50 (A549) | IC50 (Huh-7)
c1ccc2c(C(n3cccn3)n3cccn3)c3ccccc3cc2c1 | 4.8 µg/mL (≈ 14.8 µM) | 1.54 µg/mL (≈ 4.76 µM) | 3.26 µg/mL (≈ 10 µM) | 23.8 µg/mL (≈ 73.3 µM) | 2.13 µg/mL (≈ 6.57 µM) | 9.77 µg/mL (≈ 30.1 µM) | 28 µg/mL (≈ 86.2 µM)
O=C(N[C@H](CO)[C@H](O)c1ccc([N+](=O)[O-])cc1)C(Cl)Cl [CHLORAMPHENICOL] | 3.04 µg/mL (≈ 9.41 µM) | 0.182 µg/mL (≈ 0.563 µM) | 1.25 µg/mL (≈ 3.88 µM) | – | 0.499 µg/mL (≈ 1.54 µM) | – | –
O=c1[nH]cc(F)c(=O)[nH]1 [FLUOROURACIL] | – | – | – | 25.6 µg/mL (≈ 197 µM) | – | 24.9 µg/mL (≈ 191 µM) | 20 µg/mL (≈ 154 µM)
